Values after ≈ are worked out from the molar mass of the structure shown. Active and inactive are the calls of the source. The calls are words filed in the database; no cut-off is given here.
Tests used:
[1] = tested on: Human immunodeficiency virus 1; experiment: Antiviral activity against HIV1 3B in human MT4 cells assessed as protection against virus-induced cytopathogenicity by MTT assay; assay type: functional, organism-based; design: Activity: concentration or dose not given beside the values; settings: for IC50: Human immunodeficiency virus 1, 3B, MT4
Summary of the method: (§1)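 MT-4 cells at 6 × 10⁵ cells/ml infected with HIV-1 IIIB or HIV-2 ROD at 100–300 CCID50; compounds in serial five-fold dilutions, triplicate mock- and virus-infected wells. MTT viability read at 540 and 690 nm after 5 days, median OD of three wells; EC50 = 50% protection from viral cytopathic effect.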

[2] = tested on: Human immunodeficiency virus 2; experiment: Antiviral activity against HIV2 ROD in human MT4 cells assessed as protection against virus-induced cytopathogenicity by MTT assay; assay type: functional, organism-based; design: Activity: concentration or dose not given beside the values; settings: for IC50: Human immunodeficiency virus 2, ROD, MT4; summary of the method: as §1
[3] = Cytotoxicity against human MT4 cells by MTT assay; assay type: cell-based
Summary of the method: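 Mock-infected MT-4 cells (6 × 10⁵ cells/ml) with serial five-fold compound dilutions in triplicate; MTT reduction read at 540 and 690 nm after 5 days, median OD of three wells; CC50 = concentration reducing OD540 of mock-infected control by 50%.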

[4] = Cytotoxicity against human HeLa cells; assay type: cell-based
Summary of the method: (§2)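 Uninfected cell cultures exposed to test compounds alongside antiviral assays; minimum cytotoxic concentration (MCC) = concentration causing a microscopically detectable alteration of cell morphology.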

[5] = tested on: Vesicular stomatitis virus; experiment: Antiviral activity against vesicular stomatitis virus in human HeLa cells assessed as inhibition of virus-induced cytopathogenicity; assay type: functional
Summary of the method: (§3)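 Confluent cell monolayers (E6SM, HEL, HeLa or Vero, per line) inoculated with 100 CCID50 virus; 1 h adsorption, residual virus removed, then incubated with compound at 400, 200, 100 … µg/ml. Cytopathicity scored once complete in untreated virus controls; MIC = concentration inhibiting virus-induced cytopathicity.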

Coxsackievirus B4 [6] = experiment: Antiviral activity against Coxsackie virus B4 in human HeLa cells assessed as inhibition of virus-induced cytopathogenicity; assay type: functional; settings: Enterovirus B; summary of the method: as §3
[7] = tested on: Respiratory syncytial virus; experiment: Antiviral activity against respiratory syncytial virus in human HeLa cells assessed as inhibition of virus-induced cytopathogenicity; assay type: functional; summary of the method: as §3
E6SM = experiment: (§4) Cytotoxicity against human E6SM cells; assay type: cell-based; settings: e6sm; summary of the method: as §2
[8] = Cytotoxicity against human HEL cells assessed as alteration of cell morphology; assay type: cell-based; summary of the method: as §2
Human alphaherpesvirus 1 [9] = experiment: Antiviral activity against HSV1 KOS in human E6SM cells assessed as reduction of virus-induced cytopathogenicity; assay type: functional; settings: Human alphaherpesvirus 1, KOS; summary of the method: as §3
Human alphaherpesvirus 1 [10] = experiment: Antiviral activity against HSV1 KOS in human HEL cells assessed as reduction of virus-induced cytopathogenicity; assay type: functional; settings: Human alphaherpesvirus 1, KOS; summary of the method: as §3
Human alphaherpesvirus 2 [11] = experiment: Antiviral activity against HSV2 G in human E6SM cells assessed as reduction of virus-induced cytopathogenicity; assay type: functional; settings: Human alphaherpesvirus 2, G; summary of the method: as §3
Human alphaherpesvirus 2 [12] = experiment: Antiviral activity against HSV2 G in human HEL cells assessed as reduction of virus-induced cytopathogenicity; assay type: functional; settings: Human alphaherpesvirus 2, G; summary of the method: as §3
[13] = tested on: Vesicular stomatitis virus; experiment: Antiviral activity against in Vesicular stomatitis virus in human E6SM cells assessed as reduction of virus-induced cytopathogenicity; assay type: functional; summary of the method: as §3
[14] = tested on: Vesicular stomatitis virus; experiment: Antiviral activity against in Vesicular stomatitis virus in human HEL cells assessed as reduction of virus-induced cytopathogenicity; assay type: functional; summary of the method: as §3
Human alphaherpesvirus 1 [15] = experiment: Antiviral activity against thymidine kinase deficient and acyclovir resistant HSV1 KOS in human E6SM cells assessed as reduction of virus-induced cytopathogenicity; assay type: functional; settings: Human alphaherpesvirus 1, KOS; summary of the method: as §3
Human alphaherpesvirus 1 [16] = experiment: Antiviral activity against thymidine kinase deficient and acyclovir resistant HSV1 KOS in human HEL cells assessed as reduction of virus-induced cytopathogenicity; assay type: functional; settings: Human alphaherpesvirus 1, KOS; summary of the method: as §3
Vero = experiment: Cytotoxicity against african green monkey Vero cells; assay type: cell-based; settings: chlorocebus sabaeus; summary of the method: as §2
Coxsackievirus B4 [17] = experiment: Antiviral activity against Coxsackie virus B4 in african green monkey Vero cells assessed as reduction of virus-induced cytopathogenicity; assay type: functional; settings: Enterovirus B; summary of the method: as §3
Punta Toro virus = experiment: Antiviral activity against Punta Toro virus in african green monkey Vero cells assessed as reduction of virus-induced cytopathogenicity; assay type: functional; summary of the method: as §3
Human respirovirus 3 = experiment: Antiviral activity against Parainfluenza 3 virus in african green monkey Vero cells assessed as reduction of virus-induced cytopathogenicity; assay type: functional; summary of the method: as §3
[18] = tested on: Mammalian orthoreovirus 1; experiment: Antiviral activity against Reo virus 1 in african green monkey Vero cells assessed as reduction of virus-induced cytopathogenicity; assay type: functional; summary of the method: as §3
Sindbis virus = experiment: Antiviral activity against Sindbis virus in african green monkey Vero cells assessed as reduction of virus-induced cytopathogenicity; assay type: functional; summary of the method: as §3
[19] = tested on: Mycobacterium tuberculosis; experiment: Antitubercular activity against Mycobacterium tuberculosis H37Rv
Mycobacterium avium = experiment: Antitubercular activity against Mycobacterium avium; assay type: functional
Mycolicibacterium aurum = experiment: Antitubercular activity against Mycobacterium aurum A1; assay type: functional
[20] = as §4; assay type: cell-based; settings: E6SM cells; summary of the method: as §2
Human betaherpesvirus 5 [21] = experiment: Antiviral activity against human cytomegalovirus AD169 infected HEL cells assessed as reduction in virus plaque formation; assay type: functional, organism-based; settings: Human betaherpesvirus 5, AD169, HEL
Human betaherpesvirus 5 [22] = experiment: Antiviral activity against human cytomegalovirus Davis infected HEL cells assessed as reduction in virus plaque formation; assay type: functional, organism-based; settings: Human betaherpesvirus 5, Davis
Human alphaherpesvirus 3 [23] = experiment: Antiviral activity against TK+ VZV OKA infected HEL cells assessed as reduction in virus plaque formation; assay type: functional, organism-based; settings: Human alphaherpesvirus 3, OKA
Human alphaherpesvirus 3 [24] = experiment: Antiviral activity against TK- VZV 07/1 infected HEL cells assessed as reduction in virus plaque formation; assay type: functional, organism-based; settings: Human alphaherpesvirus 3, 07/1, HEL
[25] = tested on: Mycobacterium tuberculosis; experiment: Antitubercular activity against Mycobacterium tuberculosis H37Rv at 6.25 ug/ml by MABA assay; assay type: functional
[26] = Cytotoxicity against human HEL cells assessed as reduction of cell growth; assay type: cell-based
Summary of the method: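 HEL cells; CC50 = compound concentration reducing cell growth by 50%.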

Row | SMILES | Activity [1] | IC50 [1] | Activity [2] | IC50 [2] | CC50 [3] | MCC [4] | MIC [5] | MIC (Coxsackievirus B4 [6]) | MIC [7] | MCC [8] | MIC (Human alphaherpesvirus 1 [9]) | MIC (Human alphaherpesvirus 1 [10]) | MIC (Human alphaherpesvirus 2 [11]) | MIC (Human alphaherpesvirus 2 [12]) | MIC [13] | MIC [14] | MIC (Human alphaherpesvirus 1 [15]) | MIC (Human alphaherpesvirus 1 [16]) | Activity (Vero) | MIC (Coxsackievirus B4 [17]) | further results
1 | CCCCCCNC(=S)Nc1ccc(-c2n[nH]c(=S)n2CCCCCC)cc1 | 3% | > 1.71 µg/mL | 1% | > 1.71 µg/mL | 1.71 µg/mL (≈ 4.07 µM) | 16 µg/mL | > 3.2 µg/mL | > 3.2 µg/mL | > 3.2 µg/mL | 16 µg/mL | > 3.2 µg/mL | > 3.2 µg/mL | > 3.2 µg/mL | > 3.2 µg/mL | > 3.2 µg/mL | > 3.2 µg/mL | > 3.2 µg/mL | > 3.2 µg/mL | 16 µg/mL | > 3.2 µg/mL | Activity (E6SM): 16 µg/mL; MIC (Punta Toro virus): > 3.2 µg/mL; MIC (Human respirovirus 3): > 3.2 µg/mL; MIC [18]: > 3.2 µg/mL; MIC (Sindbis virus): > 3.2 µg/mL
2 | CC(C)CCOc1ccc(NC(=S)Nc2ccc(OCCC(C)C)cc2)cc1 [TIOCARLIDE] | – | – | – | – | – | – | – | – | – | – | – | – | – | – | – | – | – | – | – | – | MIC [19]: 2.5 µg/mL (≈ 6.24 µM); MIC (Mycobacterium avium): 2 µg/mL (≈ 4.99 µM); MIC (Mycolicibacterium aurum): 2 µg/mL (≈ 4.99 µM)
3 | C=CCn1c(COc2ccc(NC(=S)NCC)cc2)n[nH]c1=S | 4% | > 76.5 µg/mL | 2.5% | > 86.2 µg/mL | 90 µg/mL (≈ 258 µM) | 400 µg/mL | > 80 µg/mL | > 80 µg/mL | > 80 µg/mL | > 400 µg/mL | > 400 µg/mL | > 400 µg/mL | > 400 µg/mL | > 400 µg/mL | > 400 µg/mL | > 400 µg/mL | > 400 µg/mL | > 400 µg/mL | 400 µg/mL | 80 µg/mL (≈ 229 µM) | MCC [20]: > 400 µg/mL; MIC (Punta Toro virus): > 80 µg/mL; EC50 (Human betaherpesvirus 5 [21]): > 100 µg/mL; EC50 (Human betaherpesvirus 5 [22]): > 100 µg/mL; EC50 (Human alphaherpesvirus 3 [23]): 64 µg/mL (≈ 183 µM); EC50 (Human alphaherpesvirus 3 [24]): 64 µg/mL (≈ 183 µM); Activity [25]: inactive; MIC (Human respirovirus 3): > 80 µg/mL; MIC [18]: > 80 µg/mL; MIC (Sindbis virus): > 80 µg/mL; CC50 [26]: > 50 µg/mL
4 | CCn1c(COc2ccc(NC(=S)Nc3ccccc3)cc2)n[nH]c1=S | 26.5% | > 27.2 µg/mL | 25.5% | > 31.4 µg/mL | 31.9 µg/mL (≈ 82.8 µM) | 400 µg/mL | 80 µg/mL (≈ 208 µM) | > 80 µg/mL | > 80 µg/mL | 400 µg/mL | > 80 µg/mL | > 80 µg/mL | > 80 µg/mL | > 80 µg/mL | > 80 µg/mL | > 80 µg/mL | > 80 µg/mL | > 80 µg/mL | >= 80 ug ml-1 | 48 µg/mL (≈ 125 µM) | MCC [20]: 400 µg/mL; MIC (Punta Toro virus): > 80 µg/mL; EC50 (Human betaherpesvirus 5 [21]): 41 µg/mL (≈ 106 µM); EC50 (Human betaherpesvirus 5 [22]): 37 µg/mL (≈ 96 µM); EC50 (Human alphaherpesvirus 3 [23]): 29 µg/mL (≈ 75.2 µM); EC50 (Human alphaherpesvirus 3 [24]): 34 µg/mL (≈ 88.2 µM); inhibition at 6.25 µg/mL [25]: 76%; MIC (Human respirovirus 3): > 80 µg/mL; MIC [18]: > 80 µg/mL; MIC (Sindbis virus): > 80 µg/mL; CC50 [26]: > 50 µg/mL
5 | C=CCn1c(COc2ccc(NC(=S)Nc3ccccc3)cc2)n[nH]c1=S | 19% | > 20.2 µg/mL | 22.5% | > 20.3 µg/mL | 23.2 µg/mL (≈ 58.4 µM) | 80 µg/mL | > 16 µg/mL | > 16 µg/mL | > 16 µg/mL | 400 µg/mL | > 80 µg/mL | > 80 µg/mL | > 80 µg/mL | > 80 µg/mL | 80 µg/mL (≈ 201 µM) | 80 µg/mL (≈ 201 µM) | > 80 µg/mL | > 80 µg/mL | 80 µg/mL | 16 µg/mL (≈ 40.2 µM) | MCC [20]: 400 µg/mL; MIC (Punta Toro virus): > 16 µg/mL; EC50 (Human betaherpesvirus 5 [21]): 45 µg/mL (≈ 113 µM); EC50 (Human betaherpesvirus 5 [22]): 45 µg/mL (≈ 113 µM); EC50 (Human alphaherpesvirus 3 [23]): 9.9 µg/mL (≈ 24.9 µM); EC50 (Human alphaherpesvirus 3 [24]): 26.8 µg/mL (≈ 67.4 µM); inhibition at 6.25 µg/mL [25]: 79%; MIC (Human respirovirus 3): > 16 µg/mL; MIC [18]: > 16 µg/mL; MIC (Sindbis virus): > 16 µg/mL; CC50 [26]: 42 µg/mL (≈ 106 µM)
6 | CCNC(=S)Nc1ccc(OCc2n[nH]c(=S)n2C)cc1 | 1.5% | > 107 µg/mL | 2% | > 125 µg/mL | ≥ 107 µg/mL | 400 µg/mL | > 80 µg/mL | > 80 µg/mL | > 80 µg/mL | > 400 µg/mL | > 400 µg/mL | > 400 µg/mL | 240 µg/mL (≈ 742 µM) | 240 µg/mL (≈ 742 µM) | > 400 µg/mL | > 400 µg/mL | 240 µg/mL (≈ 742 µM) | 240 µg/mL (≈ 742 µM) | 400 µg/mL | > 80 µg/mL | MCC [20]: > 400 µg/mL; MIC (Punta Toro virus): > 80 µg/mL; EC50 (Human betaherpesvirus 5 [21]): > 100 µg/mL; EC50 (Human betaherpesvirus 5 [22]): > 100 µg/mL; EC50 (Human alphaherpesvirus 3 [23]): > 100 µg/mL; EC50 (Human alphaherpesvirus 3 [24]): > 100 µg/mL; Activity [25]: inactive; MIC (Human respirovirus 3): > 80 µg/mL; MIC [18]: > 80 µg/mL; MIC (Sindbis virus): > 80 µg/mL; CC50 [26]: > 50 µg/mL

— ChEMBL document CHEMBL1149790, “Synthesis of some novel thiourea derivatives obtained from 5-[(4-aminophenoxy)methyl]-4-alkyl/aryl-2,4-dihydro-3H-1,2,4-triazole-3-thiones and evaluation as antiviral/anti-HIV and anti-tuberculosis agents” (Eur J Med Chem, 2008)
